Data from ChEMBL document CHEMBL2146477, “Antimicrobial Activity of Adenine-Based Inhibitors of NAD(+)-Dependent DNA Ligase” (ACS Med Chem Lett, 2012).
In brackets after ≈: the same amount, converted by molar mass.

Experiments:
[1] = tested on: Haemophilus influenzae; test: Ratio of MIC for AcrABTolC deficient Haemophilus influenzae HIN101 to MIC for Haemophilus influenzae HIN102 overexpressing LigA; type: functional
How it was run: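 MICs for parental HIN101 and isogenic LigA-overexpressing HIN102 were each run in duplicate on different days, up to 64 μg/mL, using geometric-mean values. A difference of at least 4-fold on both occasions was taken to mean the LigA mode of action in the parental strain.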

[2] = tested on: Streptococcus pneumoniae; test: Antibacterial activity against Streptococcus pneumoniae SPN100 by NCCLS broth microdilution method; type: functional
[3] = Inhibition of NAD-dependent LigA in Streptococcus pneumoniae SPN100 after 20 mins by FRET assay
How it was run: (§1)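 LigA enzyme assay with NAD+ at a low multiple of its Km (around 1–10 μM). Percent inhibition was measured at 2-fold serial dilutions of compound, and IC50 was interpolated. The reported value is the geometric mean of at least 2 determinations.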

[4] = Inhibition of NAD-dependent LigA in AcrABTolC deficient Haemophilus influenzae HIN101 after 20 mins by FRET assay; how it was run: as §1
[5] = tested on: Haemophilus influenzae; test: Antibacterial activity against AcrABTolC deficient Haemophilus influenzae HIN101 by NCCLS broth microdilution method; type: functional
[6] = tested on: Haemophilus influenzae; test: Antibacterial activity against Haemophilus influenzae HIN102 overexpressing LigA by NCCLS broth microdilution method; type: functional
How it was run: (§2)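 MIC measured on the LigA-overexpressing strain, in duplicate on different days. The reported MIC is the geometric mean of the two. The maximum test concentration was 64 μg/mL.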

[7] = tested on: Streptococcus pneumoniae; test: Ratio of MIC for Streptococcus pneumoniae SPN102 to MIC for Streptococcus pneumoniae SPN100
[8] = tested on: Streptococcus pneumoniae; test: Antibacterial activity against Streptococcus pneumoniae SPN102 overexpressing LigA by NCCLS broth microdilution method; type: functional; how it was run: as §2

Structure (SMILES): Nc1nc(OC2CCC3CCCCC3C2)nc2c1ncn2C1CCCO1 (stereo not given)
- Ratio [1]: 16
- MIC [2]: 2 µg/mL (≈ 5.6 µM)
- IC50 [3]: 60 nM
- IC50 [4]: 860 nM
- MIC [5]: 8 µg/mL (≈ 22.4 µM)
- MIC [6]: 8 µg/mL (≈ 22.4 µM)

Structure (SMILES): Nc1nc(OC2CCCC2)nc2c1ncn2[C@@H]1O[C@H](CO)[C@@H](F)[C@H]1O
- Ratio [1]: 16
- MIC [2]: 4 µg/mL (≈ 11.3 µM)
- IC50 [3]: 100 nM
- Ratio [7]: 64
- IC50 [4]: 300 nM
- MIC [8]: > 64 µg/mL
- MIC [5]: 8 µg/mL (≈ 22.6 µM)
- MIC [6]: > 64 µg/mL

Structure (SMILES): C[C@H]1O[C@@H](n2cnc3c(N)nc(OC4CCC5CCCCC5C4)nc32)[C@H](O)[C@@H]1O (stereo not given in full)
- Ratio [1]: 16
- MIC [2]: 0.5 µg/mL (≈ 1.24 µM)
- IC50 [3]: 40 nM
- IC50 [4]: 260 nM
- MIC [5]: 8 µg/mL (≈ 19.8 µM)
- MIC [6]: 32 µg/mL (≈ 79.3 µM)

Structure (SMILES): C[C@H]1O[C@@H](n2cnc3c(N)nc(OC4CCCC4)nc32)[C@H](O)[C@@H]1Oc1ccccc1
- MIC [2]: 2 µg/mL (≈ 4.86 µM)
- IC50 [3]: 50 nM
- IC50 [4]: 1300 nM
- MIC [5]: 64 µg/mL (≈ 156 µM)

Structure (SMILES): C[C@H]1O[C@@H](n2cnc3c(N)nc(OCC45CC6CC(CC(C6)C4)C5)nc32)[C@H](O)[C@@H]1O
- MIC [2]: 2 µg/mL (≈ 4.81 µM)
- IC50 [3]: 200 nM
- IC50 [4]: 1700 nM
- MIC [5]: 32 µg/mL (≈ 77 µM)

Structure (SMILES): Nc1nc(OC2CCC3CCCC3C2)nc2c1ncn2C1CCCO1 (stereo not given)
- MIC [2]: 4 µg/mL (≈ 11.6 µM)
- IC50 [3]: 200 nM
- Ratio [7]: 64
- MIC [8]: 32 µg/mL (≈ 93.2 µM)

Structure (SMILES): C[C@H]1O[C@@H](n2cnc3c(N)nc(OC4CCCC4)nc32)[C@H](O)[C@@H]1CC1CCCCC1
- MIC [2]: 16 µg/mL (≈ 38.5 µM)
- IC50 [3]: 300 nM
- Ratio [7]: 64
- MIC [8]: 16 µg/mL (≈ 38.5 µM)

Structure (SMILES): Nc1nc(OC2CCC3CCCCC3C2)nc2c1ncn2[C@@H]1O[C@H](CO)[C@@H](O)[C@H]1O (stereo not given in full)
- MIC [2]: 1 µg/mL (≈ 2.38 µM)
- IC50 [3]: 80 nM
- IC50 [4]: 400 nM
- MIC [5]: 16 µg/mL (≈ 38.1 µM)
